Holding throughout (type): functional
The test system of assay [1] is T47D. Description: Estrogenic activity in human T47D cells assessed as drug level causing stimulation of cell proliferation equivalent to 100 pM estradiol by alamar blue assay. In outline:
(§1)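 T47D cells were grown in RPMI-1640 with pyruvate, NEAA, glutamine and 10% FBS, then plated at 1 × 10^4 cells/well in phenol red-free RPMI with 5% DCC-treated FBS. Compounds were added in DMSO (1% DMSO control) and incubated 96 h at 37 °C, 5% CO2, alongside serial estradiol. Alamar Blue was read after 3 h (ex 530/em 590 nm). Values came from linear regression over ≥5 concentrations, quadruplicate.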
(Alamar Blue is a resazurin reagent that responds to reducing activity.)

The subject of assay [2] is MCF7. Description: Estrogenic activity in human MCF7 cells assessed as drug level causing stimulation of cell proliferation equivalent to 100 pM estradiol by alamar blue assay. In outline:
(§2)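 MCF-7 cells were maintained in MEM with 6 ng/mL insulin, pyruvate, NEAA, glutamine and 10% FBS. For the assay, 1 × 10^4 cells/well went into phenol red-free RPMI with 5% DCC-treated FBS. Compounds were given in DMSO (control 1% DMSO) at 10 nM–100 µM for 96 h at 37 °C. Estradiol dilutions served as reference. Read-out: Alamar Blue, 3 h, fluorescence ex 530/em 590 nm. Values came from linear regression, ≥5 concentrations, quadruplicate.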

Assay [3] deals with MCF7. Description: Estrogenic activity in human MCF7 cells assessed as drug level causing stimulation of cell proliferation equivalent to 10 pM estradiol by alamar blue assay. An outline of the steps: as §2
Assay [4] concerns T47D. Description: Estrogenic activity in human T47D cells assessed as drug level causing stimulation of cell proliferation equivalent to 10 pM estradiol by alamar blue assay. An outline of the steps:
as §1

Turning to `O=c1c(-c2ccc(O)cc2)coc2cc(O)cc(O)c12` [GENISTEIN], the Activity was found to be 0.009 µM in assay [1], 0.013 µM in assay [2], 0.003 µM in assay [3] and 0.001 µM in assay [4].
As for `Oc1ccc(/C=C/c2cc(O)cc(O)c2)cc1` [RESVERATROL], the Activity in assay [3] was determined as 1.6 µM; in assay [4] it was 0.03 µM.
On to `COc1c(O)cc2occ(-c3ccc(O)cc3)c(=O)c2c1O` [TECTORIGENIN], for which the Activity in assay [1] turned out to be 0.5 µM; in assay [2], 1 µM; in assay [3], 0.3 µM; in assay [4], 0.04 µM.
For `COc1cc(-c2coc3cc(O[C@@H]4O[C@H](CO)[C@@H](O)[C@H](O)[C@H]4O)c(OC)c(O)c3c2=O)ccc1O` [IRISTECTORIN B], the Activity in assay [3] stood at 77.3 µM.
On to `COc1c(O[C@@H]2O[C@H](CO)[C@@H](O)[C@H](O)[C@H]2O)cc2occ(-c3ccc(O)cc3)c(=O)c2c1O` [TECTORIDIN], for which the Activity worked out at 0.08 µM in assay [2], 0.02 µM in assay [3] and 0.2 µM in assay [4].
Turning to `COc1c(O)cc2occ(-c3ccc(O)c(O)c3)c(=O)c2c1O` [IRILIN D], the Activity is 12.7 µM in assay [2] and 5.6 µM in assay [3].
In the case of `COc1ccc(-c2coc3cc(O[C@@H]4O[C@H](CO)[C@@H](O)[C@H](O)[C@H]4O)c(OC)c(O)c3c2=O)cc1O` [IRISTECTORIN A], the Activity in assay [3] is 26.1 µM.
`COc1cc(-c2coc3cc4c(c(OC)c3c2=O)OCO4)cc(OC)c1OC` [IRISFLORENTIN]: the Activity in assay [3] came to 50.3 µM.
Turning to `O=C(Cc1cc(O)cc(O)c1)c1ccc(O)cc1` [BELAMPHENONE], the Activity in assay [1] is 37.1 µM; in assay [2], 12.8 µM; in assay [3] it was 0.8 µM; in assay [4] it was 0.09 µM.
Consider `O=C(c1ccc(O)cc1)c1c(O)cc(O)cc1O` [IRIFLOPHENONE], for which the Activity came to 6.8 µM in assay [2], 0.7 µM in assay [3] and 4.9 µM in assay [4].
